In ChEMBL document CHEMBL1128398, “Structure-activity relationship of alpha-galactosylceramides against B16-bearing mice” (1995):

Tests used:
[1] = species: Homo sapiens; assay: Lymphocyte Proliferation Stimulatory effect on human umbilical cord blood at 100 ng/mL and measured for [3H]TdR (tritium-thymidine) uptake (percent of control); format: functional
Method in brief: (§1)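 Mononuclear cells were isolated from human peripheral blood or umbilical cord blood and plated at 1 × 10^5 cells/well in RPMI 1640 with 10% autologous plasma, with compound. After 4 days of incubation, a 6 h [3H]TdR pulse was given and uptake was counted by scintillation. Run in triplicate.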

[2] = species: Homo sapiens; assay: Lymphocyte Proliferation Stimulatory effect on human umbilical cord blood at 1 ng/mL and measured for [3H]TdR (tritium-thymidine) uptake (percent of control); format: functional; method in brief: as §1
[3] = species: Homo sapiens; assay: Lymphocyte Proliferation Stimulatory effect on human umbilical cord blood at 10 ng/mL and measured for [3H]TdR (tritium-thymidine) uptake (percent of control); format: functional; method in brief: as §1
[4] = species: Homo sapiens; assay: Lymphocyte Proliferation Stimulatory effect on human peripheral blood at 1 ng/mL and measured for [3H]TdR (tritium-thymidine) uptake (percent of control); format: functional; method in brief: as §1
[5] = species: Homo sapiens; assay: Lymphocyte Proliferation Stimulatory effect on human peripheral blood at 10 ng/mL and measured for [3H]TdR (tritium-thymidine) uptake (percent of control); format: functional; method in brief: as §1
[6] = species: Homo sapiens; assay: Lymphocyte Proliferation Stimulatory effect on human peripheral blood at 100 ng/mL and measured for [3H]TdR (tritium-thymidine) uptake (percent of control); format: functional; method in brief: as §1
[7] = system: Mus musculus; assay: Compound is administered at days 6, 10, and 14.Tumor volume of each mouse is measured on days 8, 12, 16 and 20(chemotherapeutic agent, mitomycin C (MMC)); format: functional
[8] = system: Mus musculus; assay: Compound is administered at days 6, 10, and 14.Tumor volume of each mouse is measured on days 8, 12, 16 and 20(compound alone (single)); format: functional
[9] = system: Mus musculus; assay: Compound is administered at days 6, 10, and 14.Tumor volume of each mouse is measured on days 8, 12, 16 and 20(compound plus MMC); format: functional
[10] = system: B16; assay: Tumor Growth Inhibitory effect (TGIR) on mice subcutaneously inoculated with B16 cells (chemotherapeutic agent, mitomycin C (MMC)); format: functional, Mus musculus; set-up: concentration or dose not given beside the values
Method in brief: (§2)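 Groups of six female BDF1 mice received B16 melanoma (1 × 10^6 cells/mouse) s.c. on day 0. AGL analogues were given i.v. at 100 μg/kg on days 1, 5 and 9, and MMC at 5 mg/kg i.p. on day 1; controls were untreated. Tumor volume (length × width × height/2, by callipers) was read on days 8, 12, 16 and 20. TGIR = [1 − mean test volume/mean control volume] × 100, and the maximum value is reported.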

[11] = system: B16; assay: Tumor Growth Inhibitory effect (TGIR) on mice subcutaneously inoculated with B16 cells (compound alone (single)); format: functional, Mus musculus; set-up: concentration or dose not given beside the values; method in brief: as §2
[12] = system: B16; assay: Tumor Growth Inhibitory effect (TGIR) on mice subcutaneously inoculated with B16 cells (compound plus MMC); format: functional, Mus musculus; set-up: concentration or dose not given beside the values; method in brief: as §2
[13] = species: Mus musculus; assay: Lymphocyte Proliferation Stimulatory effect was tested on mouse spleen cells and evaluated for at 6 h [3H]TdR (tritium-thymidine) pulse and uptake into cells at 1 ng/mL; format: functional
Method in brief: (§3)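 BALB/c spleen cells (2 × 10^5 cells/well, no stimulator cells) were cultured in 10% FCS RPMI 1640 with compound at 37 °C in 5% CO2 for 2–3 days. A 6 h [3H]TdR pulse followed, and uptake was counted by liquid scintillation. Run in triplicate.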

[14] = species: Mus musculus; assay: Lymphocyte Proliferation Stimulatory effect on Allogenic MLR at 10 ng/mL and measured for [3H]TdR (tritium-thymidine) uptake (percent of control); format: functional
Method in brief: (§4)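 Responders were BALB/c spleen cells and stimulators were C57BL/6 spleen cells pretreated with MMC (50 μg/mL, 30 min). Both were plated at 1 × 10^5 cells in 10% FCS RPMI 1640, with compounds added at plating. Culture was at 37 °C in 5% CO2 for 2–3 days, then a 6 h [3H]TdR pulse with scintillation counting. Run in triplicate.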

[15] = species: Mus musculus; assay: Lymphocyte Proliferation Stimulatory effect on Allogenic MLR at 100 ng/mL and measured for [3H]-TdR (tritium-thymidine) uptake (percent of control); format: functional; method in brief: as §4
[16] = species: Mus musculus; assay: Lymphocyte Proliferation Stimulatory effect was tested on mouse spleen cells and evaluated for at 6 h [3H]TdR (tritium-thymidine) pulse and uptake into cells at 10 ng/mL; format: functional; method in brief: as §3
[17] = species: Mus musculus; assay: Lymphocyte Proliferation Stimulatory effect was tested on mouse spleen cells and evaluated for at 6 h [3H]TdR (tritium-thymidine) pulse and uptake into cells at 100 ng/mL; format: functional; method in brief: as §3
[18] = species: Mus musculus; assay: Lymphocyte Proliferation Stimulatory effect on Allogenic MLR at 0.1 ng/mL and measured for [3H]TdR (tritium-thymidine) uptake (percent of control); format: functional; method in brief: as §4
[19] = species: Mus musculus; assay: Lymphocyte Proliferation Stimulatory effect on Allogenic MLR at 1 ng/mL and measured for [3H]TdR (tritium-thymidine) uptake (percent of control); format: functional; method in brief: as §4
[20] = species: Mus musculus; assay: Lymphocyte Proliferation Stimulatory effect on allogenic MLR at a concentration of 100n g/mL; format: functional; method in brief: as §4
[21] = species: Mus musculus; assay: Lymphocyte Proliferation Stimulatory effect on allogenic MLR at a concentration of 10 ng/mL; format: functional; method in brief: as §4
[22] = species: Mus musculus; assay: Lymphocyte Proliferation Stimulatory effect on allogenic MLR at a concentration of 1 ng/mL; format: functional; method in brief: as §4
[23] = species: Mus musculus; assay: Lymphocyte Proliferation Stimulatory effect on mouse spleen cell at a concentration of 100n g/mL; format: functional; method in brief: as §3
[24] = species: Mus musculus; assay: Lymphocyte Proliferation Stimulatory effect on mouse spleen cell at a concentration of 10 ng/mL; format: functional; method in brief: as §3
[25] = species: Mus musculus; assay: Lymphocyte Proliferation Stimulatory effect on mouse spleen cell at a concentration of 1 ng/mL; format: functional; method in brief: as §3

Row | SMILES | Tumor growth inhibition ratio (max TGIR) [10] [%] | Control [11] [%] | Control [12] [%] | Control [13] [%] | Control [16] [%] | Control [17] [%] | also measured
1 | CCCCCCCCCCCCCCCCCCCCCCCC[C@@H](O)C(=O)N[C@@H](CO[C@H]1O[C@@H](CO)[C@H](O)[C@H](O)[C@@H]1O)[C@H](O)[C@H](O)CCCCCCCCCCCCCC | 87.3 | 92.8 | 97.7 | 203 | 437 | 620 | Control [1]: 586%; Control [2]: 382%; Control [3]: 582%; Control [4]: 332%; Control [5]: 352%; Control [6]: 470%; Control [7]: 67.6%; Control [8]: 69.8%; Control [9]: 85%; Control [14]: 250%; Control [15]: 280%; Control [18]: 118%; Control [19]: 180%
2 | CCCCCCCCCCCCCCCCCCCC(=O)N[C@@H](CO[C@H]1O[C@@H](CO)[C@H](O)[C@H](O)[C@@H]1O)[C@H](O)CCCCCCCCCCCCCCC | 39.4 | 53.1 | 90.4 | 177 | 791 | 1009 | –
3 | CCCCCCCCCCCCCCCCCCCCCC[C@@H](O)C(=O)N[C@@H](CO[C@H]1O[C@@H](CO)[C@H](O)[C@H](O)[C@@H]1O)[C@H](O)[C@H](O)CCCCCCC | 46.5 | 46.2 | 85.1 | 196 | 541 | 936 | –
4 | CCCCCCCCCCCCCCCCCC(=O)N[C@@H](CO[C@H]1O[C@@H](CO)[C@H](O)[C@H](O)[C@@H]1O)[C@H](O)CCCCCCCCCCCCCCC | 64.1 | 78.1 | 80.3 | 155 | 383 | 645 | –
5 | CCCCCCCCCCCCCCCCCCCCCC[C@@H](O)C(=O)N[C@@H](CO[C@H]1O[C@@H](CO)[C@H](O)[C@H](O)[C@@H]1O)[C@H](O)[C@H](O)CCCCCCCCCCCCC | 61.5 | 82.4 | 90.6 | 520 | 1491 | 1202 | –
6 | CCCCCCCCCCCCCCCCCCCCCCCC[C@@H](O)C(=O)N[C@@H](CO[C@H]1O[C@@H](CO)[C@H](O)[C@H](O)[C@@H]1O)[C@H](O)[C@H](O)CCCCCCCCCCCCCCC | 87.3 | 72.3 | 97.1 | 221 | 488 | 673 | –
7 | CCCCCCCCCCCCCCCCCCCCCCCC(=O)N[C@@H](CO[C@H]1O[C@@H](CO)[C@H](O)[C@H](O)[C@@H]1O)[C@H](O)CCCCCCCCCCCCCCC | 64 | 68.9 | 99.1 | 1115 | 1432 | 1494 | –
8 | CCCCCCCCCCCCCCCCCCCCCCCC[C@@H](O)C(=O)N[C@@H](CO[C@H]1O[C@@H](CO)[C@H](O)[C@H](O)[C@@H]1O)[C@H](O)CCCCCCCCCCCCCCC | – | – | – | – | – | – | Control [1]: 362%; Control [2]: 210%; Control [3]: 238%
9 | CCCCCCCCCCCCCCCCCCCCCC[C@@H](O)C(=O)N[C@@H](CO[C@H]1O[C@@H](CO)[C@H](O)[C@H](O)[C@@H]1O)[C@H](O)[C@H](O)CCCCCCCCCCCCCC | 64 | 57.9 | 91.9 | 1060 | 1405 | 1552 | –
10 | CCCCCCCCCCCCCCCCCCCCCCCC[C@@H](O)C(=O)N[C@@H](CO[C@H]1O[C@@H](CO)[C@H](O)[C@H](O)[C@@H]1O)[C@H](O)[C@H](O)CCCCCCCCCCCCCCCC | 87.3 | 92.8 | 94.3 | 153 | 482 | 481 | –
11 | CCCCCCCCCCCCCCC[C@@H](O)[C@H](CO[C@H]1O[C@@H](CO)[C@H](O)[C@H](O)[C@@H]1O)NC(=O)CCCCCCCCCCCCC | 64.1 | 54.2 | 84.4 | 249 | 1010 | 1664 | –
12 | CCCCCCCCCCCCCCCCCCCCCC[C@@H](O)C(=O)N[C@@H](CO[C@H]1O[C@@H](CO)[C@H](O)[C@H](O)[C@@H]1O)[C@H](O)[C@H](O)CCCCCCCCCCC | 46.5 | 94.1 | 77.4 | 330 | 676 | 838 | –
13 | CCCCCCCCCCCCCCCCCCCCCCCC(=O)N[C@H](CCCCCCCCCCCCCCCC)CO[C@H]1O[C@@H](CO)[C@H](O)[C@H](O)[C@@H]1O | 80 | 40.7 | 91.4 | 90 | 100 | 147 | –
14 | CCCCCCCCCCCCCCCCCCCCCC[C@@H](O)C(=O)N[C@@H](CO[C@H]1O[C@@H](CO)[C@H](O)[C@H](O)[C@@H]1O)[C@H](O)[C@H](O)CCCCCCCCCCCC(C)C (stereo in doubt; form 2) | – | – | – | – | – | – | [3H] TdR uptake [20]: 32240 c.p.m.; [3H] TdR uptake [21]: 36713 c.p.m.; [3H] TdR uptake [22]: 36022 c.p.m.; [3H] TdR uptake [23]: 24264 c.p.m.; [3H] TdR uptake [24]: 19985 c.p.m.; [3H] TdR uptake [25]: 8230 c.p.m.
15 | CCCCCCCCCCCCCCCCCCCCCCCC(=O)N[C@@H](CO[C@H]1O[C@@H](CO)[C@H](O)[C@H](O)[C@@H]1O)[C@H](O)[C@H](O)CCCCCCCCCCCCCC | 64.8 | 65 | 90.8 | 198 | 642 | 790 | –
16 | CCCCCCCCCCCCCCCCCCCCCC[C@@H](O)C(=O)N[C@@H](CO[C@H]1O[C@@H](CO)[C@H](O)[C@H](O)[C@@H]1O)[C@H](O)[C@H](O)CCCCCCCCCCCC(C)C (stereo in doubt; form 1) | 61.5 | 86.8 | 94.6 | 282 | 524 | 879 | [3H] TdR uptake [20]: 31219 c.p.m.; [3H] TdR uptake [21]: 38668 c.p.m.; [3H] TdR uptake [22]: 29143 c.p.m.; [3H] TdR uptake [23]: 23968 c.p.m.; [3H] TdR uptake [24]: 20746 c.p.m.; [3H] TdR uptake [25]: 7935 c.p.m.
17 | CCCCCCCCCCCCCCCCCCCCCC(=O)N[C@@H](CO[C@H]1O[C@@H](CO)[C@H](O)[C@H](O)[C@@H]1O)[C@H](O)CCCCCCCCCCCCCCC | 39.4 | 56.9 | 85 | 378 | 992 | 875 | –
18 | CCCCCCCCCCCCCCCCCCCCCC[C@@H](O)C(=O)N[C@@H](CO[C@H]1O[C@@H](CO)[C@H](O)[C@H](O)[C@@H]1O)[C@H](O)CCCCCCCCCCCCCCC | 70.7 | 81.3 | 98.5 | 397 | 898 | 872 | –
